Here are results for 1 molecule from ChEMBL document CHEMBL3779820, “Discovery of a Novel Inhibitor of Histone Lysine-Specific Demethylase 1A (KDM1A/LSD1) as Orally Active Antitumor Agent” (J Med Chem, 2016).

Each structure is given as a SMILES string. Calls of active or inactive are those of the source.

The target in data set [1] is Lysine-specific histone demethylase 1A (Homo sapiens) (UniProt O60341). As to the kind of experiment: Inhibition of KDM1A in human NB4 cells assessed as increase in GFI1B mRNA expression at biochemical IC50 measured after 24 hrs by RT-PCR analysis relative to control. The note with it: NB-4. The class given is cell-based.
Data set [2] is described as follows: Antitumor activity against 129SvEv mouse APL blast cells implanted in nonirradiated 129SvEv mouse assessed as increase in survival of leukemic mouse at 27 mg/kg, po administered for 5 days per week for 2 weeks by Kaplan-Meier plot analysis relative to vehicle control. It counts as functional. The procedure, abridged:
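Gavage in 40% PEG 400 in 5% glucose began once peripheral-blood blasts appeared (about day 10). Survival analysed by Kaplan–Meier versus vehicle. Separate arm for GFI1B: spleen cells taken after 3 days of dosing, qRT-PCR normalized to TBP.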

Data set [3] addresses LSD1/CoREST complex (Homo sapiens, UniProt O60341). As to the kind of experiment: Inhibition of human recombinant KDM1A/CoREST expressed in Escherichia coli using mono-methylated H3-K4 peptide as substrate assessed as H2O2 release preincubated for 15 mins followed by substrate addition measured for 12 mins by fluorescence-based microplate reader analysis. The essentials:
(§1)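 Human recombinant KDM1A/CoREST, KDM1B, MAO A and MAO B used as enzyme sources; compounds incubated with the enzyme and results expressed as IC50.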

Data set [4] has as its target T1, Amine oxidase [flavin-containing] A (Homo sapiens, UniProt P21397).
T1 sequence (P21397 whole entry): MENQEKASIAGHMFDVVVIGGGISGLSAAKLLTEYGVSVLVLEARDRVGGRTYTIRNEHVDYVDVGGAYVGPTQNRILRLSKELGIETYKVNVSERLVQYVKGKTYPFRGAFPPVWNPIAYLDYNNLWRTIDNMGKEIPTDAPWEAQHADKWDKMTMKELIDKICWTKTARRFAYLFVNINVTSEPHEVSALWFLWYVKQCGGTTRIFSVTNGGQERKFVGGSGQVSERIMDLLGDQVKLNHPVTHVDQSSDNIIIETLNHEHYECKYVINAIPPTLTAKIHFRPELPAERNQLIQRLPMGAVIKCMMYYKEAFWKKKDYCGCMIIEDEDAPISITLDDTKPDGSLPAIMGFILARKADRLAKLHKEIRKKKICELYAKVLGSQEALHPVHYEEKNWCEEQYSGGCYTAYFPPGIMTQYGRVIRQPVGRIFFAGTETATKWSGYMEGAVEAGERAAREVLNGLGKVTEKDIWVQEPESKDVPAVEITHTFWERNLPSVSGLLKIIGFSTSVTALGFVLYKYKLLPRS
As to the kind of experiment: Inhibition of human recombinant MAOA expressed in Pichia pastoris preincubated for 15 mins measured after 30 mins by bioluminescent-coupled assay. The essentials: as §1

Data set [5] deals with T2, Amine oxidase [flavin-containing] B (Homo sapiens, UniProt P27338).
T2 sequence (P27338 whole entry): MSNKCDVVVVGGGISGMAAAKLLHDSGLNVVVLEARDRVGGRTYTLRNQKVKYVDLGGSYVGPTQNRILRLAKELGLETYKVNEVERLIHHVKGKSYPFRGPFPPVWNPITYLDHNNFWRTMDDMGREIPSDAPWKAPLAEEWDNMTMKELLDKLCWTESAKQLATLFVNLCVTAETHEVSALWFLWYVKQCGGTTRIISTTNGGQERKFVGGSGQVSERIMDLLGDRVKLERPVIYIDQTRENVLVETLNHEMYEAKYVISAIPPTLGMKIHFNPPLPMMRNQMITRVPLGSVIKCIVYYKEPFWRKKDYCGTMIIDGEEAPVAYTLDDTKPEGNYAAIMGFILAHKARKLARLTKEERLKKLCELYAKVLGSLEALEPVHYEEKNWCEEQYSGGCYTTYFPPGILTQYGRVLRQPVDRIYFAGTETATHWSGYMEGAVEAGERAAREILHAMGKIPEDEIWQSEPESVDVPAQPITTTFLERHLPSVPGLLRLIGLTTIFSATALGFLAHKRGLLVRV
As to the kind of experiment: Inhibition of human recombinant MAOB expressed in Pichia pastoris preincubated for 15 mins measured after 30 mins by bioluminescent-coupled assay. The procedure, abridged:
as §1

Data set [6] deals with T3, Lysine-specific histone demethylase 2 (Homo sapiens, UniProt Q8NB78).
T3 sequence (Q8NB78 whole entry): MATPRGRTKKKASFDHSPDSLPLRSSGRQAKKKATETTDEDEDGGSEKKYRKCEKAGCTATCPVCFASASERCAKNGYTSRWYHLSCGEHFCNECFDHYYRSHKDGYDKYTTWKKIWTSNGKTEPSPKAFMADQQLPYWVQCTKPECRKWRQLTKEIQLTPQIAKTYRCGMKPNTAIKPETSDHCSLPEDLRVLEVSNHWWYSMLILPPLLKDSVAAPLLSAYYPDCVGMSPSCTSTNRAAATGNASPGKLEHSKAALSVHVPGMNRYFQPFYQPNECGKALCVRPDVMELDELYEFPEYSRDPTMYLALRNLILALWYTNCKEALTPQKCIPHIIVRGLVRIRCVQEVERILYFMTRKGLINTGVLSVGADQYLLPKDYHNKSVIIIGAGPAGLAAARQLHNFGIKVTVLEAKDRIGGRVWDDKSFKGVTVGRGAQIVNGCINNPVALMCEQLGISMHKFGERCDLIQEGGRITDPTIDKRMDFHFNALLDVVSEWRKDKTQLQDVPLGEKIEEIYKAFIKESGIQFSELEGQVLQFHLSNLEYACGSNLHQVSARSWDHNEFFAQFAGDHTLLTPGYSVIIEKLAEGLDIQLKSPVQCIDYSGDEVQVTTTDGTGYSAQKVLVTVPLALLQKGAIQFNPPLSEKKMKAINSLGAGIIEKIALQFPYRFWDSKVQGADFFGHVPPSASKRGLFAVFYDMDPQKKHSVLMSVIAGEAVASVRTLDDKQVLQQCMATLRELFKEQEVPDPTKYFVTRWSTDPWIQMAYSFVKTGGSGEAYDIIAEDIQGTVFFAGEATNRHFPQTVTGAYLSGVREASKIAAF
As to the kind of experiment: Inhibition of KDM1B (unknown origin).

Data set [7] addresses Lysine-specific histone demethylase 1A (Homo sapiens) (UniProt O60341). As to the kind of experiment: Inhibition of KDM1A in human NB4 cells assessed as increase in CD11b mRNA expression at biochemical IC50 measured after 24 hrs by RT-PCR analysis relative to control. As to conditions: NB-4. The class given is cell-based.
The nature of data set [8]: Anticlonogenic activity against human THP1 cells assessed as inhibition of colony formation of cells at 0.5 uM measured after 13 days relative to control. It counts as functional. The note with it: THP-1, […]. The procedure, abridged: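 THP-1 cells (RPMI, 10% FBS, 2 mM L-glutamine, 37°C, 5% CO2) plated at 250 cells/plate in enriched methylcellulose medium with compound at 0.5 µM for 13 days.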

In data set [9] the test system is THP-1. As to the kind of experiment: Induction of differentiation of human THP1 cells assessed assessed as alteration in morphology of colonies after 13 days by May Grunwald-Giemsa staining based assay. The class given is functional, cell-based. The procedure, abridged:
(§2)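 THP-1 cells cultured 13 days in semisolid methylcellulose with compound at 0.5 µM; colony morphology imaged, and cells recovered at end of culture examined as May Grunwald-Giemsa-stained cytospin preparations.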

Data set [10] can be described thus: Cmax in CD1 mouse at 5 mg/kg, iv administered as single dose. The class given is ADME, organism-based. More on the design: dose 5 mg/kg, route intravenous. The note with it: in vivo. The essentials: (§3)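 Single dose to CD1 mice: 5 mg/kg iv in 5% glucose with 10% tween 80, or 15 mg/kg orally in 5% glucose with 40% PEG. Plasma parameters derived from concentration–time profiles.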

A short description of data set [11]: Half life in CD1 mouse at 5 mg/kg, iv administered as single dose. It counts as ADME, organism-based. The note with it: in vivo. The essentials: as §3
Data set [12] in a line: AUC (0 to infinity) in CD1 mouse at 5 mg/kg, iv administered as single dose. It counts as ADME, organism-based. The arrangement: dose 5 mg/kg, time infinity, route intravenous. The note with it: in vivo. The procedure, abridged:
as §3

Data set [13] can be described thus: Clearance in CD1 mouse at 5 mg/kg, iv administered as single dose. It counts as ADME, organism-based. The note with it: in vivo. The essentials:
as §3

Data set [14] concerns Mus musculus. As to the kind of experiment: Terminal volume of distribution in CD1 mouse at 5 mg/kg, iv administered as single dose. The class given is ADME, organism-based. As to conditions: in vivo. The essentials:
as §3

A short description of data set [15]: Tmax in CD1 mouse at 15 mg/kg, po administered as single dose. As to conditions: in vivo. It counts as ADME, organism-based. The procedure, abridged:
as §3

Data set [16] is described as follows: Cmax in CD1 mouse at 15 mg/kg, po administered as single dose. More on the design: dose 15 mg/kg, route oral. It counts as ADME, organism-based. As to conditions: in vivo. The procedure, abridged:
as §3

A short description of data set [17]: AUC (0 to infinity) in CD1 mouse at 15 mg/kg, po administered as single dose. The note with it: in vivo. The class given is ADME, organism-based. More on the design: dose 15 mg/kg, time infinity, route oral. The procedure, abridged:
as §3

A short description of data set [18]: Oral bioavailability in CD1 mouse at 15 mg/kg administered as single dose. The class given is ADME, organism-based. The note with it: in vivo. The essentials: as §3
In data set [19] the test system is THP-1. As to the kind of experiment: Induction of differentiation of human THP1 cells after 13 days by cytospin assay. It counts as functional, cell-based. The essentials:
as §2

Data set [20] has as its system Mus musculus. As to the kind of experiment: Toxicity in nonirradiated 129SvEv mouse implanted with 129SvEv mouse APL blast cells assessed as change in body weight at 27 mg/kg, po administered for 5 days per week for 2 weeks measured during compound dosing. The class given is organism-based. As to conditions: in vivo.
Data set [21] in a line: Anticlonogenic activity against 129sv mouse APL blast cells assessed as inhibition of colony formation of cells at 0.25 uM measured after 7 days relative to control. The class given is functional. The note with it: 168 h.

By IC50 is commonly meant the point on the concentration scale where inhibition reaches its midpoint. Usually inhibition stands for how much of the control response was suppressed. As a reminder, the Cmax is the peak of the concentration-time curve. As a reminder, the half-life is the time needed for the level to fall by half in the phase considered. High values mean slow decline, low ones rapid decline. Usually AUC(0-inf) stands for the area under the concentration-time curve extrapolated to infinity. Low values mean less exposure, high ones more exposure. Broadly, the clearance is the rate of elimination divided by the concentration. Higher therefore signals efficient removal. By Tmax is commonly meant the time at which the peak concentration occurs. For orientation: bioavailability means the share of a dose that reaches the circulation, judged against a reference dose that is usually intravenous. Low readings indicate poor availability, high ones good availability.

As for `Cl.N[C@@H]1C[C@H]1c1ccc(NC(=O)c2cccc(N3CCOC3=O)c2)cc1` (racemic), the fold change (FC) in [1] worked out at 4.3; in [7], 2.9. Besides, the Activity is given as 15% in [2] and “Non-toxic” in [20]. Also, the IC50 in data set [3] stood at 0.028 µM; in data set [4] it was 0.0905 µM; in [5] it was 80.2 µM; in data set [6] it was 12.6 µM. Also, the inhibition at 0.5 µM in [8] stood at 51%. Moreover, the result in [9] and in data set [19] was Active. Further, the Cmax in data set [10] came to 3650 nM; in [16], 1140 nM. Also, the half-life in data set [11] was 1.92 h. Also, the total exposure AUC(0-inf) in data set [12] was 4.62 µM·h; in data set [17] it was 7.12 µM·h. Moreover, in data set [13], the clearance was 49.7 mL/min/kg. This molecule also showed a Vz/F in data set [14] of 8.45 L/kg. In addition, in [15], the Tmax stood at 0.667 h. The molecule further gave a bioavailability in [18] of 55.8%. Further, the inhibition at 0.25 µM in data set [21] worked out at 79%.
